High-throughput results deposited in PubChem by several laboratories.
A selection: hits, their analogues and other compounds. The true share with any hit is near 4.9%.
RAM inhibit – inhibitors of the yeast RAM network, primary screen, dse1pr::URA3 reporter, 5-FOA selection; 1.8% of 190,000 active; inhibition, % at 50 µM; S. cerevisiae dse1pr::URA3 reporter, 5-FOA growth OD615, 2 d; analog-sensitive cbk1-as2 kinase mutant strain;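 active means inhibition above a set limit, 3 SD over mean compound inhibition, cut at about 8.4% in these data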;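 further: 0% = DMSO-only wells with no growth and 100% = 10 µM 1-NA-PP1 full growth; inhibition rescues growth on 5-FOA so higher OD means more RAM inhibition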
NPY-Y1 antag – NPY-Y1 receptor antagonists, primary screen, cell-based; Neuropeptide Y receptor type 1 (Homo sapiens), P25929; HEK293-CNG Y1 cells, membrane potential fluorescence; NPY at EC95, then isoproterenol; inhibition, % at 3.6 µM; 1% of 200,000 active;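 active means inhibition above the campaign mean inhibition of all tested compounds plus 3 SD, cut at about 20% in these data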;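 further: 0% = DMSO wells given NPY plus isoproterenol and 100% = isoproterenol alone without NPY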
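Test system: HEK293 cells co-expressing NPY Y1 receptor and cyclic-nucleotide gated channel; Also added: NPY (25 nM), isoproterenol (1 µM), Ro 20-1724 (25 µM); Compound dosing: one concentration, 3.6 µM, in 0.4% DMSO; Timing: dye 3 h, compound 60 min room temperature, stimulation 45 min; Technique: Membrane-potential fluorescent dye readout.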
WT yeast gro inh – growth inhibition of WT strain, primary screen, mitochondrial fusion inhibitor project, WT and mutant strains, chemical genetic. inhibition, % at 10 µM. AID 1362, 2008. 2.1% of 190,000 active. mitochondrial fusion phenotypic screen; in the data active means inhibition above about 58%; tested in S. cerevisiae
NPY-Y1 PAM-ag – NPY-Y1 receptor potentiators or agonists, primary screen, cell-based | Neuropeptide Y receptor type 1 (Homo sapiens), P25929 | NPY-Y1 expressing cells, potentiator/agonist activation | activation, % at 3.6 µM | 0.37% of 220,000 active | AID 1304, 2008; in the data active means activation above about 33%, passing the limit was not always enough;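 further: cells stimulated with NPY at EC10 then isoproterenol at EC100; 0% = low agonist plus stimulus and 100% = saturating agonist plus stimulus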
NPY-Y2 PAM-ag – NPY-Y2 potentiators or agonists, primary screen, cell-based; Neuropeptide Y receptor type 2 (Homo sapiens), P49146; cells expressing NPY-Y2, potentiator/agonist read-out; activation, % at 3.6 µM; 0.45% of 220,000 active; in the data active means activation above about 27%;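 further: cells stimulated with NPY near EC25 plus isoproterenol at EC100; 0% = vehicle plus submaximal agonist and 100% = vehicle plus saturating agonist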
Target sequence (P49146 whole entry, looked up): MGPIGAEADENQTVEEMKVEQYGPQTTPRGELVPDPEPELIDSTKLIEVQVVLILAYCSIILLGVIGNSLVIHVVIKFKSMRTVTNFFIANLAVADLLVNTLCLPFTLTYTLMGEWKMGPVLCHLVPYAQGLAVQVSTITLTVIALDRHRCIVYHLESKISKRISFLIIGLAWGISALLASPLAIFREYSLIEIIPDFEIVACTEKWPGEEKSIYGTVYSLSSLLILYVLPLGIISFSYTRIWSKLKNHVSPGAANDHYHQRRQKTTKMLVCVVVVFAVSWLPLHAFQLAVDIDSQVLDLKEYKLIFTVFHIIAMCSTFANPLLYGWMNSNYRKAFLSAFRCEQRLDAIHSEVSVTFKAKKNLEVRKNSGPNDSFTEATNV
NPY-Y2 antag – NPY-Y2 receptor antagonists, primary screen, cell-based; Neuropeptide Y receptor type 2 (Homo sapiens), P49146; 0.99% of 140,000 active; inhibition, % at 2.7 µM; NPY-Y2 expressing cells, antagonist mode; in the data active means inhibition above about 17%;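 further: 0% = vehicle with agonist challenge and 100% = reference antagonist with challenge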
Active calls of the source: *; x = not tested or not shown.

SMILES | RAM inhibit | NPY-Y1 antag | WT yeast gro inh | NPY-Y1 PAM-ag | NPY-Y2 PAM-ag | NPY-Y2 antag
OC[C@H]1OC(Nc2ccc(N=Nc3ccccc3)cc2)[C@@H](O)[C@@H](O)[C@@H]1O (some centres not stated) | x | x | x | 13 | 19 | x
N#Cc1c(/N=C/c2ccccc2)oc(-c2ccccc2)c1-c1ccccc1 | 1 | 2 | 0 | -22 | -2 | 2
N=c1n(CCN2CCCCC2)c2ccccc2n1CC(O)c1cccc(Br)c1 (configuration not stated) | 1 | 41* | -6 | -39 | -20 | 32*
NC(=S)Nc1cccc2cn[nH]c12 | 0 | 0 | -20 | 1 | -12 | x
COc1ccc(CN2C(=O)c3cccc4cccc(c34)C2=O)cc1 | x | x | x | 0 | 3 | x
CC1CN(c2nc3ccccc3cc2-c2ccccc2)CC(C)O1 (configuration not stated) | 1 | 15 | 78* | -15 | -4 | x
Cc1ccc(SCc2c(C#N)c3ccccc3n2C)cc1 | 8.7* | 10 | 32 | -46 | -28 | 15
CC1=C(C(=O)NCCN2CCN(C)CC2)C2(CCC(C)CC2)OC1=O (configuration not stated) | 0 | 0 | 5 | -8 | 48* | -2
O=C(Nc1ccc2c(c1)OCO2)c1cnccn1 | 2 | -5 | 8 | 14 | 11 | x
COCCNC(=O)C1CCN(C(=O)c2cc3sccc3n2Cc2ccc(F)cc2)CC1 | 2 | -8 | 3 | 6 | 1 | x
Cn1c(SCc2ccccc2Cl)nnc1-c1cnccn1 | -1 | -7 | 2 | 21 | 13 | 2
CCOC12NC(=O)CC(=O)N1C(c1ccccc1)=CS2 (configuration not stated) | 9.9* | 9 | 9 | -1 | 7 | 4
NCC12CC3CC(C1)CC(c1ccc(Cl)cc1)(C3)C2 | 0 | 8 | 73* | 21 | 13 | x
CCNC(=S)N1CCN(S(=O)(=O)c2ccc(C)cc2)CC1 | 5 | 5 | -9 | 5 | 4 | x
C=CCn1c(C)cc(C(=O)CSc2nnc(-c3cccc(S(=O)(=O)N(CC)CC)c3)o2)c1C | 11* | 13 | 3 | -19 | 2 | 12
CN(C(=O)COC(=O)c1ccc(S(=O)(=O)N2CCCC2)cc1)c1ccccc1 | 1 | 0 | -4 | 5 | -3 | x
COc1ccc(Cn2c(O)c(C=Nc3ccc(O)cc3)c3ccccc3c2=O)cc1 | 8 | 0 | 64* | 14 | 21 | 2
CCCCP(=O)(c1ccccn1)c1ccccn1 | x | 8 | x | 18 | 5 | 0
COC(=O)c1ccc(OC(=O)CCN2c3ccccc3Sc3ccccc32)cc1 | 11* | -2 | 61* | 16 | 15 | -2
CC(C)(C)Nc1nc(SCc2ccccc2)nc(N2CCOCC2)n1 | 3 | 3 | 66* | -10 | 2 | -1
CCCn1c(NCc2cc(OC)ccc2OC)nc2ccccc21 | 1 | 13 | -29 | -26 | -17 | 11
O=C(CCCCCn1c(=S)[nH]c2cc3c(cc2c1=O)OCO3)N1CCN(Cc2ccccc2)CC1 | 1 | 1 | 11 | -2 | -9 | 2
CCC(C)(C)n1nnnc1C(c1ccc2ncccc2c1)N1CCN(c2ccc(O)cc2)CC1 (configuration not stated) | x | x | x | 12 | -32 | x
CCc1nnc(NC(=O)c2ccc(S(=O)(=O)N3CCCCC3C)cc2)s1 (configuration not stated) | 3 | -5 | 6 | 13 | -5 | 0
COc1ccccc1/C=C/C=N/n1c(C2CCCCC2)n[nH]c1=S | 4 | -1 | 40 | -13 | 11 | 5
SMILES | RAM inhibit | NPY-Y1 antag | WT yeast gro inh | NPY-Y1 PAM-ag | NPY-Y2 PAM-ag | NPY-Y2 antag
CCC1CSC(Nc2ccc(C(=O)/C=C/c3ccc(Br)cc3)cc2)=N1 (configuration not stated) | 0 | 0 | 45 | -20 | -6 | 4
CCOC(=O)COc1ccccc1/C=C\[N+](=O)[O-] | -1 | -2 | 69* | -6 | -5 | 4
O=C1c2cccc3cccc(c23)C(=O)N1CCCN1CCN(c2ccc(F)cc2)CC1 | 1 | 11 | 60* | 24 | -9 | x
CN1CCN(CC(O)COc2ccc(C34CC5CC(CC(C5)C3)C4)cc2)CC1 (configuration not stated) | 0 | 9 | 97* | -32 | -20 | x
CON/C=C(\C=Nc1ccc(Cl)cc1)c1ncc(C(F)(F)F)cc1Cl | 11* | 1 | 29 | 0 | 3 | -1
O=Cc1cn(CC(=O)N2CCCCC2)c2ccccc12 | 2 | 1 | -2 | 4 | 0 | 1
CC(C)C(=O)OCC(=O)Nc1ccc(N=Nc2ccccc2)cc1 | 3 | -3 | 13 | 22 | 3 | -1
O=C(Nc1ccccc1NC(=O)NC1CCCCC1)NC1CCCCC1 | 2 | 1 | -16 | -1 | 0 | 3
C=CCN1C(=O)C(CC(=O)O)SC1=Nc1ccc(C(=O)O)cc1 (configuration not stated) | 0 | 2 | -22 | 1 | 12 | x
O=S(=O)(NCCNc1ncc(C(F)(F)F)cc1Cl)C(F)(F)F | 1 | 6 | 83* | 15 | -3 | x
CC1CCCC(NC(=S)NC(=O)c2ccccc2Br)C1C (configuration not stated) | 8 | 11 | 63* | -18 | -7 | 1
CC(=O)n1cc(N(C(=O)CCl)c2ccc(Cl)cc2)c2ccccc21 | x | x | x | 66* | 50* | x
COc1cc(OC)cc(-n2nnnc2SCC(=O)NCCc2ccc(OC)c(OC)c2)c1 | 1 | 4 | -4 | -3 | 1 | x
COc1ccc(CCNC(=O)Cc2ccc(OCc3ccccc3)c(OC)c2[N+](=O)[O-])cc1OCc1ccccc1 | 9.1* | 3 | 13 | -22 | -20 | 1
CC(c1ccccc1)N1C(=O)c2ccccc2C1(O)Cc1ccccc1 (configuration not stated) | 1 | -5 | -6 | 10 | 9 | x
CCCNS(=O)(=O)c1ccc(CCC(=O)NCCc2ccc(OC)c(OC)c2)cc1 | 0 | 1 | -3 | 3 | 6 | x
O=C(COc1ccc(S(=O)(=O)NC2CCCCC2)cc1)N1CCN(c2ccc(F)cc2)CC1 | 2 | -2 | 9 | 6 | -19 | 0
COc1ccc(/C=C/C=C2\N=C(SC)SC2=O)cc1 | 11* | 12 | -3 | 2 | 2 | 3
CC(C)c1nnc(NC(=O)C2CCCCC2)s1 | 0 | 4 | -3 | 28 | -5 | -2
